Results taken from ChEMBL document CHEMBL4619733, “Design and optimization of a series of 4-(3-azabicyclo[3.1.0]hexan-3-yl)pyrimidin-2-amines: Dual inhibitors of TYK2 and JAK1” (Bioorg Med Chem, 2020).
In brackets after ≈: the same amount, converted by molar mass.

Columns and labels:
[1] = Lipophilicity, log D of compound at pH 7.4; assay type: physicochemical; settings: buffer
[2] = Apparent permeability in dog MDCK2 cells at pH 7.4; assay type: ADME, cell-based, Canis lupus familiaris, MDCK-II; settings: MDCK
Outline: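 Passive permeability across MDCK-II cells; mean apparent permeability reported.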

[3] = Oral bioavailability in Sprague-Dawley rat at 3 mg/kg; assay type: ADME, organism-based; settings: in vivo
Outline: (§1)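 Sprague-Dawley rats dosed orally at 3 mg/kg, with intravenous reference at 1 mg/kg.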

[4] = Half life in Sprague-Dawley rat at 1 mg/kg, iv; assay type: ADME, organism-based; settings: in vivo
[5] = AUC infinity in Sprague-Dawley rat at 3 mg/kg, po; assay type: ADME, organism-based; parameters: dose 3 mg/kg, route oral, time infinity; settings: in vivo; outline: as §1
[6] = Clearance in Sprague-Dawley rat plasma at 1 mg/kg, iv; assay type: ADME, organism-based
[7] = Intrinsic clearance in human hepatocytes per million cells; assay type: ADME, cell-based, Hepatocyte; settings: read-out: CLH
[8] = Volume of distribution in Sprague-Dawley rat at 1 mg/kg, iv; assay type: ADME, organism-based; settings: in vivo
[9] = Intrinsic clearance in human liver microsome; assay type: ADME; settings: liver microsomes, read-out: CLH
[10] = Cmax in Sprague-Dawley rat at 3 mg/kg, po; assay type: ADME, organism-based; parameters: dose 3 mg/kg, route oral; settings: in vivo; outline: as §1
[11] = Aqueous solubility of compound in pH 6.5 buffer; assay type: physicochemical
Outline: (§2)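 Solubility measured on crystalline material at pH 6.5 and pH 2.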

[12] = Aqueous solubility of compound in pH 2 buffer; assay type: physicochemical; outline: as §2

Compound	logD [1]	also measured
C[C@@H]1[C@@H]2CN(c3nc(Nc4cnn(C)c4)ncc3F)C[C@]12NC(=O)[C@H]1CC1(F)F	2.92	
O=C(N[C@@]12C[C@@H]1CN(c1nc(Nc3cnn(CCO)c3)ncc1F)C2)C1CC1	1.74	
C[C@@H]1[C@@H]2CN(c3nc(Nc4cnn(C)c4)ncc3F)C[C@]12NC(=O)[C@@H]1C[C@H]1C#N	2.35	Papp [2]: 12.9 ×10⁻⁶ cm/s
CCNC(=O)c1ccc(Nc2nccc(N3CC4CCC(C3)N4C(=O)C3CC3)n2)cc1	1.8	
C[C@@H]1[C@@H]2CN(c3nc(Nc4cnn(CCO)c4)ncc3F)C[C@]12NC(=O)[C@@H]1C[C@H]1C#N	1.71	
O=C(N[C@]12C[C@H]1CN(c1nc(Nc3cnn(CCO)c3)ncc1F)C2)C1CC1	1.75	
C[C@@H]1[C@@H]2CN(c3nc(Nc4cnn(C)c4)ncc3F)C[C@]12NC(=O)[C@H]1C[C@@H]1C#N	2.32	Papp [2]: 13.8 ×10⁻⁶ cm/s
N#C[C@H]1C[C@@H]1C(=O)N[C@@]12C[C@@H]1CN(c1nc(Nc3cnn(CCO)c3)ncc1F)C2	1.43	
C[C@@H]1[C@@H]2CN(c3nc(Nc4cnn(C)c4)ncc3F)C[C@]12NC(=O)[C@@H]1CC1(F)F	2.65	bioavailability [3]: 54%; half-life [4]: 1.4 h; AUC(0-inf) [5]: 2030 ng·h/mL; clearance [6]: 13 mL/min/kg; hepatocyte CLint [7]: 3.45 µL/min/1e6 cells; Vd [8]: 1.2 L/kg; microsomal CLint [9]: < 8 µL/min/mg; Cmax [10]: 614 ng/mL; solubility [11]: 140 µg/mL (≈ 344 µM); solubility [12]: > 15000 µg/mL; Papp [2]: 17 ×10⁻⁶ cm/s
O=C(C1CC1)N1C2CCC1CN(c1nc(Nc3cnn(CCO)c3)ncc1F)C2	1.8	
CCNC(=O)c1ccc(Nc2nccc(N3CC4CC(C3)N4C(=O)C3CC3)n2)cc1	1.7	
N#C[C@@H]1C[C@H]1C(=O)N[C@@]12C[C@@H]1CN(c1nc(Nc3cnn(CCO)c3)ncc1F)C2	1.4	
C[C@@H]1[C@@H]2CN(c3nc(Nc4cnn(CCO)c4)ncc3F)C[C@]12NC(=O)C1CC1	2.1	
C[C@@H]1[C@@H]2CN(c3nc(Nc4cnn(CCO)c4)ncc3F)C[C@]12NC(=O)[C@H]1C[C@@H]1C#N	1.75	Papp [2]: 1.2 ×10⁻⁶ cm/s
